Legend:
[1] = Drug uptake in mouse brain assessed as maximum standardized uptake value measured after 60 mins; type: ADME, tissue-based; settings: in vivo, 1 h
Summary of the method: (§1)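 Mouse dynamic PET. Tracer at 6.33–14.42 nmol/kg given by tail-vein injection; 60 min scan started 1 min later. Data expressed as SUV, i.e. decay-corrected regional radioactivity normalized to injected dose and body weight. Blocking: MAGLi432 at 5 mg/kg in DMSO/Tween80/saline 1/1/8, injected 5 min before tracer.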

[2] = Drug uptake in rat brain thalamus; type: ADME, tissue-based; settings: in vitro
[3] = Drug uptake in wild type mouse after 20 mins; type: ADME; settings: in vivo; summary of the method: as §1
[4] = Drug uptake in mouse brain assessed as standardized uptake value measured after 2 mins; type: ADME, tissue-based; settings: in vivo; summary of the method: as §1
[5] = Drug uptake in rat brain cerebellum; type: ADME, tissue-based; settings: in vitro
[6] = Drug uptake in rat brainstem; type: ADME, tissue-based; settings: in vitro
[7] = Drug uptake in rat brain striatum; type: ADME, tissue-based; settings: in vitro
[8] = Lipophilicity, logD of the compound at pH 7.4 by shake flask assay; type: physicochemical; settings: buffer
[9] = Drug uptake in rat brain cortex; type: ADME, tissue-based; settings: in vitro
[10] = Drug uptake in MAGL knock out mouse; type: ADME; settings: in vivo; summary of the method: as §1
[11] = Drug uptake in Mdrla/b-Bcrp KO mouse pretreated with MAGLi432; type: ADME; settings: in vivo; summary of the method: as §1
[12] = Drug uptake in rat brain in presence of SAR127303; type: ADME, tissue-based; settings: in vitro
[13] = Drug uptake in Mdrla/b-Bcrp KO mouse; type: ADME; settings: in vivo; summary of the method: as §1
[14] = Drug uptake in rat brain in presence of PF-06795071; type: ADME, tissue-based; settings: in vitro
[15] = Drug uptake in rat brain hippocampus; type: ADME, tissue-based; settings: in vitro

SUVmax [1] | Drug uptake [2] | Drug uptake [3] | SUV [4] | Drug uptake [5] | Drug uptake [6] | Drug uptake [7] | logD [8] | Drug uptake [9] | Drug uptake [10] | Drug uptake [11] | Drug uptake [12] | Drug uptake [13] | Drug uptake [14] | Drug uptake [15] | SMILES
0.4 | Active | Active | 1.67 | Active | Not Active | Active | 2.65 | Active | Not Active | Not Active | Not Active | Active | Not Active | Active | O=C1CO[C@H]2CCN([11C](=O)N3CC(CCc4c(F)cccc4C(F)(F)F)C3)C[C@H]2N1
 |  |  | 0.72 |  |  |  |  |  |  |  |  |  |  |  | O=C1CO[C@H]2CCN([11C](=O)N3CC(OCc4ccc(C(F)(F)F)cc4Cl)C3)C[C@H]2N1

From ChEMBL document CHEMBL5352430, “Multi-parameter optimization: Development of a morpholin-3-one derivative with an improved kinetic profile for imaging monoacylglycerol lipase in the brain” (Eur J Med Chem, 2022)
